Rev-erbA mod – modulates human Rev-erb alpha binding to DNA. 370,000 compounds, 0.79% hits. Rev-erbα–FITC-DNA binding, fluorescence polarization, 90 min. activity, % at 10 µM. P20393;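 active means activity above about 14%, limit read from the data; passing the limit was not always enough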;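 further: 0% = DMSO wells with 35 nM protein and 100% = DMSO wells with 750 nM protein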
GalR3 antagonist – antagonists of human GalR3; HEK293 GalR3-CNG cAMP membrane potential fluorescence; galR3 body fused to GalR1 C-terminus; inhibition, % at 3 µM; 360,000 compounds, 0.44% hits; AID 651719;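 active means inhibition above the screen-wide average plus 3 SD, cut at about 13% in these data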;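 further: forskolin and galanin both at EC90 stimulate the cells; cAMP rise reported by CNG channel membrane potential dye signal; 0% = forskolin plus galanin with DMSO and 100% = forskolin alone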
Target sequence (O60755 1-299 limits assumed): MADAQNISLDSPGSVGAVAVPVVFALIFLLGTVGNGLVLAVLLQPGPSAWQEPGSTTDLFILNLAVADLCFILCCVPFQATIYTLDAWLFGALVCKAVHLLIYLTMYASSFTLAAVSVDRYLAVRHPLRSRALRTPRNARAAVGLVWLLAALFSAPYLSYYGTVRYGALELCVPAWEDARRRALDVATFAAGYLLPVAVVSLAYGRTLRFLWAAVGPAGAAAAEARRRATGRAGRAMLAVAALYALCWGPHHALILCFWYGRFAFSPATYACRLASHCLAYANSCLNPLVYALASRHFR
NR2E3 ag-1 – NR2E3 (human) agonism; inhibition of corepressor binding, % at 4.78 µM; Q9Y5X4; GST-NR2E3/biotin-RetCOR TR-FRET, 1536-well; 320,000 compounds, 0.12% hits;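 active means percent inhibition above the cutoff of mean plus 3 SD of all tested compounds, set per screening campaign, cut at about 20% in these data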;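 further: 0% = DMSO wells and 100% = biotin wells as full block of FRET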
Target sequence (Q9Y5X4 whole entry, looked up): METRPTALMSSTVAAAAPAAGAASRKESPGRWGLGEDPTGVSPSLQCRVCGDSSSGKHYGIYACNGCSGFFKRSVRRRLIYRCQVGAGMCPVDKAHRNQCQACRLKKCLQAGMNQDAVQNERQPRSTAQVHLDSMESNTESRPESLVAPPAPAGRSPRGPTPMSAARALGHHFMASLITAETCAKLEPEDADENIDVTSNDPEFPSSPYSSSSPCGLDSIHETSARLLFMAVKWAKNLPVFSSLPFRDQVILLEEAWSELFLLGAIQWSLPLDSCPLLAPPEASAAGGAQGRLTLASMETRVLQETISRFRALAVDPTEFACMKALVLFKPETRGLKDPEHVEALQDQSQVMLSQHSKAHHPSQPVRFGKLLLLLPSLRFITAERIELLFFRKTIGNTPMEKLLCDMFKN
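Material: NR2E3–RetCOR corepressor complex / Incubation: Compound–protein incubation for 5 h at 4 °C / Dosing: compound at 4.8 µM, single dose / Detection: time-resolved FRET / Benchmarks: high control biotin, low control 0.6% DMSO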
NR2E3 ag-2 – activates human NR2E3 receptor; Q9Y5X4; CHO-S Gal4-NCOR/VP16-NR2E3 two-hybrid, luciferase; inhibition of corepressor binding, % at 3.98 µM; 360,000 compounds, 0.35% hits; AID 602229;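 active means inhibition above the mean of all tested compounds plus 3 SD, cut at about 70% in these data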;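 further: 0% = DMSO with NR2E3 transfected cells and 100% = cells lacking NR2E3 construct; higher means lower luciferase signal from less NR2E3 corepressor binding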
PG9 Ab binder – PG9 antibody binding by small molecule. AID 624416. 360,000 compounds, 0.43% hits. TR-FRET gp120-PG9 antibody binding. inhibition, % at 6.7 µM; in the data active means inhibition above about 8.5%
NR1D1 mod conf – confirmation of modulators of human Rev-erb alpha DNA binding. shares compounds with Rev-erbA mod. Rev-erb alpha FITC-DNA binding, fluorescence polarization, 90 min. 3,000 compounds, 61% hits. activation, % at 25 µM;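 active means activation at or above a set limit, or at least 3 SD above the negative control mean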;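 further: 0% = 35 nM protein with DMSO and 100% = 750 nM protein high control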
RORg DNA counter – RORgamma DNA-binding activity, dose-response counter-screen; AID 1259320; IC50, µM; shares compounds with Rev-erbA mod; purified RORgamma protein-FITC-DNA binding, fluorescence polarization; 910 compounds, 8% hits;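 active means Compounds whose fitted half-maximal concentration for disrupting protein-DNA binding is below 10 micromolar; the record names Rev-erb in its text, so the target is in doubt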
Starred values were filed as active, the others as inactive. Hits are enriched below; roughly 1.8% of the tested compounds scored in any of these assays.

For CC(=O)Nc1nnc(SCC(=O)NC2CC2)s1 the results were Rev-erbA mod -2.2, GalR3 antagonist -8.6, NR2E3 ag-1 4.3, NR2E3 ag-2 -11.4 and PG9 Ab binder -0.6.
Cn1nnnc1SCc1nc2ccccc2s1 was read as Rev-erbA mod 21.7*, GalR3 antagonist -2.0, NR2E3 ag-1 3.3, NR2E3 ag-2 -22.2, PG9 Ab binder -1.1 and NR1D1 mod conf 7.2.
COc1ccc2c(C)cc(SCC(=O)Nc3ccc(Cl)cn3)nc2c1 was read as Rev-erbA mod 55.2*, GalR3 antagonist -9.9, NR2E3 ag-1 -1.6, NR2E3 ag-2 -0.8, PG9 Ab binder -2.3 and NR1D1 mod conf 16.1.
For Cc1nc2cc(C(=O)N3CCN(C(=O)OCc4ccccc4)CC3)ccc2n1C1CCCC1 the results were Rev-erbA mod -1.9.
`Cc1cc2c(cc(C(=O)OC(C)C(=O)NCc3ccc(F)cc3)n2C)o1` (stereo unspecified) gave Rev-erbA mod 6.3, GalR3 antagonist -6.3, NR2E3 ag-2 3.5 and PG9 Ab binder 0.7.
CC(COc1ccccc1C#N)CN1CCC(C(O)(c2ccccc2)c2ccccc2)CC1 (stereo unspecified) was read as Rev-erbA mod 2.7.
CCC(CC)COC(=O)C1=C(C)NC(=O)NC1c1ccccc1Br (stereo unspecified) was read as Rev-erbA mod 16.5*, GalR3 antagonist -3.0, NR2E3 ag-1 -2.0, NR2E3 ag-2 -8.8, PG9 Ab binder -0.7 and NR1D1 mod conf 14.6.
For C=C(C)CSc1nnc(-c2cc(-c3ccccc3)n[nH]2)n1N the results were Rev-erbA mod -6.2.
`O=C(Nc1ccc(Cl)cc1)c1ccco1` gave Rev-erbA mod -9.9, GalR3 antagonist -3.2, NR2E3 ag-1 6.5, NR2E3 ag-2 -53.7 and PG9 Ab binder -0.5.
CC1CC(=O)N(c2ccc(NCCc3ccc(O)cc3)c([N+](=O)[O-])c2)C1=O (stereo unspecified) was read as Rev-erbA mod 18.9*, GalR3 antagonist -0.9, NR2E3 ag-1 1.7, NR2E3 ag-2 -35.0, PG9 Ab binder -0.4 and NR1D1 mod conf 6.7.
For COC(CNC(=O)c1ccc2nc(-c3cccs3)c(-c3cccs3)nc2c1)OC the results were Rev-erbA mod 26.6*, GalR3 antagonist 1.4, NR2E3 ag-1 1.4, NR2E3 ag-2 -9.6, PG9 Ab binder -17.9 and NR1D1 mod conf 7.8.
`CCOc1ccc(NC(=O)Cn2cc(C(C)=O)c3ccccc32)cc1` gave Rev-erbA mod 28.6*, GalR3 antagonist -9.5, NR2E3 ag-1 0.0, NR2E3 ag-2 -8.6, PG9 Ab binder -1.8 and NR1D1 mod conf 12.6.
CCOC(=O)/C(=C\C=C1/Sc2cc(OCC)c(OCC)cc2N1CC)C(C)=O was read as Rev-erbA mod 111.8*, GalR3 antagonist -10.4, NR2E3 ag-1 -4.9, NR2E3 ag-2 10.8, PG9 Ab binder -13.5, NR1D1 mod conf 42.4* and RORg DNA counter >40.
`COc1ccc(NC(=O)CCCn2c(=S)[nH]c3ccccc3c2=O)cc1` gave Rev-erbA mod 5.8, GalR3 antagonist 1.5, NR2E3 ag-1 2.1, NR2E3 ag-2 -42.7 and PG9 Ab binder -0.6.
`CCOC(=O)c1sc(NC(=O)c2ccc(S(=O)(=O)N3CCCCCC3)cc2)nc1-c1ccccc1` gave Rev-erbA mod 28.8*, GalR3 antagonist -0.5, NR2E3 ag-1 -0.4, NR2E3 ag-2 -4.0, PG9 Ab binder -1.8 and NR1D1 mod conf 4.5.
C/C(=C/c1c[n+](Cc2ccc3c(c2)OCO3)c(N)[nH]1)Cn1[nH]c(=O)n(-c2ccccc2)c1=O was read as Rev-erbA mod -3.1.
`COC(=O)c1c(-c2ccc(Br)cc2)csc1NC(=O)Cc1ccc(OC)c(OC)c1` gave Rev-erbA mod -1.1, GalR3 antagonist 1.0, NR2E3 ag-1 -1.5, NR2E3 ag-2 7.5 and PG9 Ab binder -0.1.
`CCOc1ccc(/C(O)=C2/C(=O)C(=O)N(CCCn3ccnc3)C2c2cccs2)cc1Cl` (stereo unspecified) gave Rev-erbA mod 48.2*, GalR3 antagonist -5.7, NR2E3 ag-1 7.2, NR2E3 ag-2 -87.0, PG9 Ab binder 8.0 and NR1D1 mod conf 46.6*.
Screening Cc1cc(C)c2cc(C#N)c(SCC(=O)Nc3ccc4c(c3)OCO4)nc2c1 returned Rev-erbA mod 62.4*, GalR3 antagonist -3.0, NR2E3 ag-1 -0.3, NR2E3 ag-2 -7.6, PG9 Ab binder 4.3, NR1D1 mod conf 196.3* and RORg DNA counter >40.
Cc1ccccc1NCC(=O)N/N=C/c1ccc[nH]1 was read as Rev-erbA mod -9.8.
For COc1ccc(CNCCNC(=O)c2nonc2N)cc1OC the results were Rev-erbA mod 8.2, GalR3 antagonist -2.4, NR2E3 ag-1 0.2, NR2E3 ag-2 20.6 and PG9 Ab binder 1.5.
`COc1ccccc1-c1ccc2c(c1)C(C)(Cc1cccc(F)c1)C(=O)N2` (stereo unspecified) gave Rev-erbA mod 63.5*, GalR3 antagonist -4.9, NR2E3 ag-2 5.0, PG9 Ab binder -1.2, NR1D1 mod conf 88.0* and RORg DNA counter >40.
Screening CCOc1ccc(Nc2nc3ccccc3n3nnnc23)cc1 returned Rev-erbA mod -2.6, GalR3 antagonist 3.1, NR2E3 ag-1 3.5, NR2E3 ag-2 -93.5 and PG9 Ab binder 2.5.
`Cc1ccc2nc(SCC(=O)Nc3ccccc3N3CCOCC3)c(C#N)cc2c1` gave Rev-erbA mod 28.1*, GalR3 antagonist -2.0, NR2E3 ag-1 -1.0, NR2E3 ag-2 0.1, PG9 Ab binder 0.8 and NR1D1 mod conf 17.9*.
CCCc1c(C)nc2ccccc2c1SCCC#N was read as Rev-erbA mod 1.8, GalR3 antagonist -6.2, NR2E3 ag-1 -0.3, NR2E3 ag-2 -7.6 and PG9 Ab binder 0.4.
For N#Cc1ccc(C#Cc2ccc3oc4ccccc4c(=O)c3c2)cc1 the results were Rev-erbA mod 16.0*, GalR3 antagonist -4.7, NR2E3 ag-2 -4.8, PG9 Ab binder -1.0 and NR1D1 mod conf 16.6.
Screening COc1ccccc1C1CC(=O)NC(C)=C1C(=O)OC(C)C (stereo unspecified) returned Rev-erbA mod 22.1*, GalR3 antagonist -0.3, NR2E3 ag-1 -2.7, NR2E3 ag-2 4.9, PG9 Ab binder -0.4 and NR1D1 mod conf 2.0.
COC(=O)[C@]12C[C@H](CC(=O)N3CCN(C(=O)C4CC4)CC3)C(=O)N(Cc3ccc(Cl)cc3Cl)C1=C[C@H](COCc1ccccc1)O[C@@H]2C was read as Rev-erbA mod 3.1.
O=C1N/C(=C\c2ccc(N3CCOCC3)c(F)c2)C(=O)N1Cc1ccccc1 was read as Rev-erbA mod 28.3*, GalR3 antagonist -3.5, NR2E3 ag-1 -2.8, NR2E3 ag-2 -1.5, PG9 Ab binder 0.0 and NR1D1 mod conf -1.6.
